According to ChEMBL document CHEMBL5329146, “Thiourea derivatives containing 4-arylthiazoles and d-glucose moiety: design, synthesis, antimicrobial activity evaluation, and molecular docking/dynamics simulations” (RSC Med Chem, 2023):
In brackets after ≈: the same amount, converted by molar mass.

Columns and labels:
Streptococcus pneumoniae = test: Antibacterial activity against Streptococcus pneumoniae assessed as inhibition of visible bacterial growth incubated for 18 to 20 hrs by microbroth dilution method; format: functional; conditions: time 18-20 hrs
[1] = test system: Staphylococcus epidermidis; test: Antibacterial activity against Staphylococcus epidermidis assessed as inhibition of visible bacterial growth incubated for 18 to 20 hrs by microbroth dilution method; format: functional; conditions: time 18-20 hrs
In short: (§1)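 Inoculum was a 4–6 h broth culture adjusted to 0.5 McFarland turbidity and diluted to a final 5 × 10^5 CFU mL−1. Plates were incubated at 35 °C for 18–20 h. MIC was the lowest concentration giving complete inhibition of visible growth. Run three times.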

Klebsiella pneumoniae = test: Antibacterial activity against Klebsiella pneumoniae assessed as inhibition of visible bacterial growth incubated for 18 to 20 hrs by microbroth dilution method; format: functional; conditions: time 18-20 hrs; in short: as §1
Clostridioides difficile = test: Antibacterial activity against Clostridium difficile assessed as inhibition of visible bacterial growth incubated for 18 to 20 hrs by microbroth dilution method; format: functional; conditions: time 18-20 hrs
Aspergillus flavus = test: Antifungal activity against Aspergillus flavus assessed as inhibition of fungal growth incubated for 72 hrs by agar dilution method; format: functional
In short: (§2)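 Agar dilution on Sabouraud dextrose agar, with compound solutions at 400 down to 0.78 μg mL−1 (twofold series). Fungal suspensions containing […] were applied to agar plates serially diluted with test compound. Plates were incubated at 35 °C, and MIC was read after 72 h. Experiments were performed three times.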

Salmonella typhimurium = test: Antibacterial activity against Salmonella typhimurium assessed as inhibition of visible bacterial growth incubated for 18 to 20 hrs by microbroth dilution method; format: functional, Salmonella enterica subsp. enterica serovar Typhimurium; conditions: Salmonella enterica; time 18-20 hrs; in short: as §1
Pseudomonas aeruginosa = test: Antibacterial activity against Pseudomonas aeruginosa assessed as inhibition of visible bacterial growth incubated for 18 to 20 hrs by microbroth dilution method; format: functional; conditions: time 18-20 hrs; in short: as §1
Fusarium oxysporum = test: Antifungal activity against Fusarium oxysporum assessed as inhibition of fungal growth incubated for 72 hrs by agar dilution method; format: functional; in short: as §2
Staphylococcus aureus = test: Antibacterial activity against Staphylococcus aureus assessed as inhibition of visible bacterial growth incubated for 18 to 20 hrs by microbroth dilution method; format: functional; conditions: time 18-20 hrs; in short: as §1
Saccharomyces cerevisiae = test: Antifungal activity against Saccharomyces cerevisiae assessed as inhibition of fungal growth incubated for 72 hrs by agar dilution method; format: functional; in short: as §2
Bacillus subtilis = test: Antibacterial activity against Bacillus subtilis assessed as inhibition of visible bacterial growth incubated for 18 to 20 hrs by microbroth dilution method; format: functional; conditions: time 18-20 hrs; in short: as §1
Candida albicans = test: Antifungal activity against Candida albicans assessed as inhibition of fungal growth incubated for 72 hrs by agar dilution method; format: functional; in short: as §2
Aspergillus niger = test: Antifungal activity against Aspergillus niger assessed as inhibition of fungal growth incubated for 72 hrs by agar dilution method; format: functional; in short: as §2
Escherichia coli = test: Antibacterial activity against Escherichia coli assessed as inhibition of visible bacterial growth incubated for 18 to 20 hrs by microbroth dilution method; format: functional; conditions: time 18-20 hrs; in short: as §1
DNA gyrase = DNA gyrase (Staphylococcus aureus, UniProt P0A0K8+P20831); test: Inhibition of Staphylococcus aureus DNA gyrase incubated for 30 mins in presence of relaxed plasmid DNA by supercoiling based gel electrophoresis analysis; format: protein-complex assay
DNA gyrase, sequence (P0A0K8 whole entry): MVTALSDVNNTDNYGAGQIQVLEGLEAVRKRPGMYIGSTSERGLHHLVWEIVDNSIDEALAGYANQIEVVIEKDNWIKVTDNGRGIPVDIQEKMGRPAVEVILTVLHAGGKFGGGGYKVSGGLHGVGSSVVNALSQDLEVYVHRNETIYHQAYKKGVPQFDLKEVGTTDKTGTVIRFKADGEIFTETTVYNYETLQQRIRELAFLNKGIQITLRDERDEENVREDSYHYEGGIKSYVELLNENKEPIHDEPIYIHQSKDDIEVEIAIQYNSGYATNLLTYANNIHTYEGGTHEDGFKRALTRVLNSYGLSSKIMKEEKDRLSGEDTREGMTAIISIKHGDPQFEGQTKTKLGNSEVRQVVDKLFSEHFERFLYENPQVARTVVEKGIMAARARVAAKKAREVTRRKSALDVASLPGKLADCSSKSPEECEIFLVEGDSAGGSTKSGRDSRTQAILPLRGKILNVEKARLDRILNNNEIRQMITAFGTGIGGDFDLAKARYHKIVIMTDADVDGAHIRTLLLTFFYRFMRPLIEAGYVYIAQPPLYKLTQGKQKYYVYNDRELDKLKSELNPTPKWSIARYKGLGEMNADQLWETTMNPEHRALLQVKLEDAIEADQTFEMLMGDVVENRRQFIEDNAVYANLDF
DNA gyrase, sequence (P20831 whole entry): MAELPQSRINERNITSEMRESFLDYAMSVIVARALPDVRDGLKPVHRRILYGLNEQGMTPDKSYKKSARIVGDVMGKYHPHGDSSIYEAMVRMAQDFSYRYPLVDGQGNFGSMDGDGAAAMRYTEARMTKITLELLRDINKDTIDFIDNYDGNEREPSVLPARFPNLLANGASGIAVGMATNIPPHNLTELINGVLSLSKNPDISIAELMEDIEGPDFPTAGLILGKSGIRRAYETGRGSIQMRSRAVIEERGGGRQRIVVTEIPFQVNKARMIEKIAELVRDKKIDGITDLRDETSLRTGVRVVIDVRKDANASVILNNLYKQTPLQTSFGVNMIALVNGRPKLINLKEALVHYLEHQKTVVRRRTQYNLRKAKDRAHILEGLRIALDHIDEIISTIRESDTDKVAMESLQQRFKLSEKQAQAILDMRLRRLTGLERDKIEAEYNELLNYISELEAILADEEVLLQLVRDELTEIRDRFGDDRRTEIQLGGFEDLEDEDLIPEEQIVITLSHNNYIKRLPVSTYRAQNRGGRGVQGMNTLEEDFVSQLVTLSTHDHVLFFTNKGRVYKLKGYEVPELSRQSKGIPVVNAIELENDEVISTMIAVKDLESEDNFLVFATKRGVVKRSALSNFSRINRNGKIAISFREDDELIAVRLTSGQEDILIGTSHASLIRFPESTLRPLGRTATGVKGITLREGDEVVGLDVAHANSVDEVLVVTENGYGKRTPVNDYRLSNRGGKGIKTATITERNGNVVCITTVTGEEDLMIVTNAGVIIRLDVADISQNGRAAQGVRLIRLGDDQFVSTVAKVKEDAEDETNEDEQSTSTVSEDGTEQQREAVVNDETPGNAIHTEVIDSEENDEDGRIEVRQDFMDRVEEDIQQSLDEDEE

Topoisomerase IV = Topoisomerase IV (Staphylococcus aureus, UniProt P0C1S7+P0C1U9); test: Inhibition of Staphylococcus aureus DNA topoisomerase 4 using supercoiled plasmid DNA as substrate; format: protein-complex assay
Topoisomerase IV, sequence (P0C1U9 whole entry): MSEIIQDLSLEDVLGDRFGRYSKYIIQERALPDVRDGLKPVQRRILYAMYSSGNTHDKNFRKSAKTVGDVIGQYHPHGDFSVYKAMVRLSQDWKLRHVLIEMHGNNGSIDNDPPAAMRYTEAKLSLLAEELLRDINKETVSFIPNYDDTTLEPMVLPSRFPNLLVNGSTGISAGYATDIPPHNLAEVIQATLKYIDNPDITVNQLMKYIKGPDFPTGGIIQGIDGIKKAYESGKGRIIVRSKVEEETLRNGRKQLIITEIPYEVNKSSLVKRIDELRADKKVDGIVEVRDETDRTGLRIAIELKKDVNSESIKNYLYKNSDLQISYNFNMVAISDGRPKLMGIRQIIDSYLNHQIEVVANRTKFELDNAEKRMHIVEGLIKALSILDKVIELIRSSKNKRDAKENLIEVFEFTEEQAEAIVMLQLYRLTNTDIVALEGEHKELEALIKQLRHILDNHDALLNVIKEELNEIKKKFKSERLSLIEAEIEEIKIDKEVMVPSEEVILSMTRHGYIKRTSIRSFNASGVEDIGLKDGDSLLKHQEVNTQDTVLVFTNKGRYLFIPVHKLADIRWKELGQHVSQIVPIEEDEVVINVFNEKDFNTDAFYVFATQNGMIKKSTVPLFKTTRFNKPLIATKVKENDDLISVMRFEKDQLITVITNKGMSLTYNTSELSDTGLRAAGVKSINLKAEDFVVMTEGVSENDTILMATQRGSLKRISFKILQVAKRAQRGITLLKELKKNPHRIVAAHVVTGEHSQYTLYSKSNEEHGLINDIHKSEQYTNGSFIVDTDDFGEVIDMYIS
Topoisomerase IV, sequence (P0C1S7 whole entry): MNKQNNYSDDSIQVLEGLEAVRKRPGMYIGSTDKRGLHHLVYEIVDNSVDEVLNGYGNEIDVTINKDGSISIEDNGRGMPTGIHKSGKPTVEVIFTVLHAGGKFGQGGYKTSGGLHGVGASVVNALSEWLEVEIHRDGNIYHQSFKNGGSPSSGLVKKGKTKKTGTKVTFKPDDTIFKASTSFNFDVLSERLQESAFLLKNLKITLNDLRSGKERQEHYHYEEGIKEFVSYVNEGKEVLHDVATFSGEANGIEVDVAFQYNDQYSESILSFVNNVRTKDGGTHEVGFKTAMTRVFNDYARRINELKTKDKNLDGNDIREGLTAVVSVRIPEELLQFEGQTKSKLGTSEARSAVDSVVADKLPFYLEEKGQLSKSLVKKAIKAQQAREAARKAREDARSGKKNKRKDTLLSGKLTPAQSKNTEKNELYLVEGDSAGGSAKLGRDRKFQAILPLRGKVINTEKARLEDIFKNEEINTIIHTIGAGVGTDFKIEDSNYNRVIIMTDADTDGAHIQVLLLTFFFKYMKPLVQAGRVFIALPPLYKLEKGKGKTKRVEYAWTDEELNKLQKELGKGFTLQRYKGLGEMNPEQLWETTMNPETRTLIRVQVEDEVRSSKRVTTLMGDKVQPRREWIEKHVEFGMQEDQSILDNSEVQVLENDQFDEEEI

Dihydrofolate reductase = Dihydrofolate reductase (Staphylococcus aureus, UniProt P0A017); test: Inhibition of Staphylococcus aureus DHFR preincubated for 5 mins followed by dihydrofolic acid addition and measured for 10 mins by absorbance based assay
Dihydrofolate reductase, sequence (P0A017 whole entry): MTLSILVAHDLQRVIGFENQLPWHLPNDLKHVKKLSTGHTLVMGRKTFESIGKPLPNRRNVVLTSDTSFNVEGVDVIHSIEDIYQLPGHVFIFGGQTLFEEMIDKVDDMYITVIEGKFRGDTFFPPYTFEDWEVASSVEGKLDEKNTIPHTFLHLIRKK

| Compound | MIC (Streptococcus pneumoniae) | MIC [1] | MIC (Klebsiella pneumoniae) | MIC (Clostridioides difficile) | MIC (Aspergillus flavus) | MIC (Salmonella typhimurium) | MIC (Pseudomonas aeruginosa) | MIC (Fusarium oxysporum) | MIC (Staphylococcus aureus) | MIC (Saccharomyces cerevisiae) | MIC (Bacillus subtilis) | MIC (Candida albicans) | MIC (Aspergillus niger) | MIC (Escherichia coli) | IC50 (DNA gyrase) | IC50 (Topoisomerase IV) | IC50 (Dihydrofolate reductase) |
| --- | --- | --- | --- | --- | --- | --- | --- | --- | --- | --- | --- | --- | --- | --- | --- | --- | --- |
| CCc1ccc(-c2csc(NC(=S)N[C@@H]3O[C@H](COC(C)=O)[C@@H](OC(C)=O)[C@H](OC(C)=O)[C@H]3OC(C)=O)n2)cc1 | 100 µg/mL (≈ 168 µM) | 6.25 µg/mL (≈ 10.5 µM) | 50 µg/mL (≈ 84.2 µM) | 400 µg/mL (≈ 674 µM) | 200 µg/mL (≈ 337 µM) | 100 µg/mL (≈ 168 µM) | 25 µg/mL (≈ 42.1 µM) | 400 µg/mL (≈ 674 µM) | 400 µg/mL (≈ 674 µM) | 400 µg/mL (≈ 674 µM) | 0.78 µg/mL (≈ 1.31 µM) | 6.25 µg/mL (≈ 10.5 µM) | 200 µg/mL (≈ 337 µM) | 12.5 µg/mL (≈ 21.1 µM) | – | – | – |
| CN[C@H](CC(C)C)C(=O)N[C@H]1C(=O)N[C@@H](CC(N)=O)C(=O)N[C@H]2C(=O)N[C@H]3C(=O)N[C@H](C(=O)N[C@H](C(=O)O)c4cc(O)cc(O)c4-c4cc3ccc4O)[C@H](O)c3ccc(c(Cl)c3)Oc3cc2cc(c3O[C@@H]2O[C@H](CO)[C@@H](O)[C@H](O)[C@H]2O[C@H]2C[C@](C)(N)[C@H](O)[C@H](C)O2)Oc2ccc(cc2Cl)[C@H]1O [VANCOMYCIN] | 1.56 µg/mL (≈ 1.08 µM) | 0.78 µg/mL (≈ 0.538 µM) | – | 1.56 µg/mL (≈ 1.08 µM) | – | – | – | – | 1.56 µg/mL (≈ 1.08 µM) | – | 1.56 µg/mL (≈ 1.08 µM) | – | – | – | – | – | – |
| O=C(O)c1cn(C2CC2)c2cc(N3CCNCC3)c(F)cc2c1=O [CIPROFLOXACIN] | – | 3.12 µg/mL (≈ 9.43 µM) | 1.56 µg/mL (≈ 4.71 µM) | – | – | 1.56 µg/mL (≈ 4.71 µM) | 1.56 µg/mL (≈ 4.71 µM) | – | 3.12 µg/mL (≈ 9.43 µM) | – | 3.12 µg/mL (≈ 9.43 µM) | – | – | – | – | – | – |
| Clc1ccc(COC(Cn2ccnc2)c2ccc(Cl)cc2Cl)c(Cl)c1 (configuration not stated) [MICONAZOLE] | – | – | – | – | 1.56 µg/mL (≈ 3.75 µM) | – | – | 3.12 µg/mL (≈ 7.51 µM) | – | 3.12 µg/mL (≈ 7.51 µM) | – | 3.12 µg/mL (≈ 7.51 µM) | 1.56 µg/mL (≈ 3.75 µM) | – | – | – | – |
| CC(=O)OC[C@H]1O[C@@H](NC(=S)Nc2nc(-c3ccc(C)cc3)cs2)[C@H](OC(C)=O)[C@@H](OC(C)=O)[C@@H]1OC(C)=O | 12.5 µg/mL (≈ 21.6 µM) | 400 µg/mL (≈ 690 µM) | 200 µg/mL (≈ 345 µM) | 25 µg/mL (≈ 43.1 µM) | 12.5 µg/mL (≈ 21.6 µM) | 25 µg/mL (≈ 43.1 µM) | 50 µg/mL (≈ 86.3 µM) | 200 µg/mL (≈ 345 µM) | 25 µg/mL (≈ 43.1 µM) | 0.78 µg/mL (≈ 1.35 µM) | 100 µg/mL (≈ 173 µM) | 400 µg/mL (≈ 690 µM) | 12.5 µg/mL (≈ 21.6 µM) | 6.25 µg/mL (≈ 10.8 µM) | – | – | – |
| COc1ccc(-c2csc(NC(=S)N[C@@H]3O[C@H](COC(C)=O)[C@@H](OC(C)=O)[C@H](OC(C)=O)[C@H]3OC(C)=O)n2)cc1[N+](=O)[O-] | 6.25 µg/mL (≈ 9.76 µM) | 50 µg/mL (≈ 78 µM) | 0.78 µg/mL (≈ 1.22 µM) | 200 µg/mL (≈ 312 µM) | 1.56 µg/mL (≈ 2.44 µM) | 50 µg/mL (≈ 78 µM) | 0.78 µg/mL (≈ 1.22 µM) | 25 µg/mL (≈ 39 µM) | 0.78 µg/mL (≈ 1.22 µM) | 200 µg/mL (≈ 312 µM) | 50 µg/mL (≈ 78 µM) | 12.5 µg/mL (≈ 19.5 µM) | 100 µg/mL (≈ 156 µM) | 200 µg/mL (≈ 312 µM) | 1250 nM | 67300 nM | 130 nM |
| CC(=O)OC[C@H]1O[C@@H](NC(=S)Nc2nc(-c3ccc(Br)cc3)cs2)[C@H](OC(C)=O)[C@@H](OC(C)=O)[C@@H]1OC(C)=O | 50 µg/mL (≈ 77.6 µM) | 25 µg/mL (≈ 38.8 µM) | 6.25 µg/mL (≈ 9.7 µM) | 6.25 µg/mL (≈ 9.7 µM) | 3.12 µg/mL (≈ 4.85 µM) | 0.78 µg/mL (≈ 1.21 µM) | 100 µg/mL (≈ 155 µM) | 0.78 µg/mL (≈ 1.21 µM) | 12.5 µg/mL (≈ 19.4 µM) | 25 µg/mL (≈ 38.8 µM) | 3.12 µg/mL (≈ 4.85 µM) | 50 µg/mL (≈ 77.6 µM) | 50 µg/mL (≈ 77.6 µM) | 1.56 µg/mL (≈ 2.42 µM) | – | – | – |
| CC(=O)OC[C@H]1O[C@@H](NC(=S)Nc2nc(-c3ccccc3)cs2)[C@H](OC(C)=O)[C@@H](OC(C)=O)[C@@H]1OC(C)=O | 25 µg/mL (≈ 44.2 µM) | 0.78 µg/mL (≈ 1.38 µM) | 25 µg/mL (≈ 44.2 µM) | 50 µg/mL (≈ 88.4 µM) | 50 µg/mL (≈ 88.4 µM) | 400 µg/mL (≈ 707 µM) | 6.25 µg/mL (≈ 11 µM) | 6.25 µg/mL (≈ 11 µM) | 200 µg/mL (≈ 354 µM) | 1.56 µg/mL (≈ 2.76 µM) | 25 µg/mL (≈ 44.2 µM) | 3.12 µg/mL (≈ 5.52 µM) | 0.78 µg/mL (≈ 1.38 µM) | 100 µg/mL (≈ 177 µM) | – | – | – |
| COc1ccc(-c2csc(NC(=S)N[C@@H]3O[C@H](COC(C)=O)[C@@H](OC(C)=O)[C@H](OC(C)=O)[C@H]3OC(C)=O)n2)cc1 | 3.12 µg/mL (≈ 5.25 µM) | 100 µg/mL (≈ 168 µM) | 1.56 µg/mL (≈ 2.62 µM) | 3.12 µg/mL (≈ 5.25 µM) | 6.25 µg/mL (≈ 10.5 µM) | 6.25 µg/mL (≈ 10.5 µM) | 12.5 µg/mL (≈ 21 µM) | 12.5 µg/mL (≈ 21 µM) | 1.56 µg/mL (≈ 2.62 µM) | 12.5 µg/mL (≈ 21 µM) | 400 µg/mL (≈ 672 µM) | 0.78 µg/mL (≈ 1.31 µM) | 6.25 µg/mL (≈ 10.5 µM) | 3.12 µg/mL (≈ 5.25 µM) | 1370 nM | 79200 nM | 170 nM |
| OC(Cn1cncn1)(Cn1cncn1)c1ccc(F)cc1F [FLUCONAZOLE] | – | – | – | – | 0.78 µg/mL (≈ 2.55 µM) | – | – | 0.78 µg/mL (≈ 2.55 µM) | – | 0.78 µg/mL (≈ 2.55 µM) | – | 0.78 µg/mL (≈ 2.55 µM) | 1.56 µg/mL (≈ 5.09 µM) | – | – | – | – |
| CC(=O)OC[C@H]1O[C@@H](NC(=S)Nc2nc(-c3ccc(Cl)cc3)cs2)[C@H](OC(C)=O)[C@@H](OC(C)=O)[C@@H]1OC(C)=O | 400 µg/mL (≈ 667 µM) | 3.12 µg/mL (≈ 5.21 µM) | 12.5 µg/mL (≈ 20.8 µM) | 12.5 µg/mL (≈ 20.8 µM) | 25 µg/mL (≈ 41.7 µM) | 12.5 µg/mL (≈ 20.8 µM) | 200 µg/mL (≈ 333 µM) | 3.12 µg/mL (≈ 5.21 µM) | 3.12 µg/mL (≈ 5.21 µM) | 3.12 µg/mL (≈ 5.21 µM) | 12.5 µg/mL (≈ 20.8 µM) | 25 µg/mL (≈ 41.7 µM) | 25 µg/mL (≈ 41.7 µM) | 50 µg/mL (≈ 83.3 µM) | 2820 nM | 68700 nM | 230 nM |
| CC(=O)OC[C@H]1O[C@@H](NC(=S)Nc2nc(-c3cccc([N+](=O)[O-])c3)cs2)[C@H](OC(C)=O)[C@@H](OC(C)=O)[C@@H]1OC(C)=O | 0.78 µg/mL (≈ 1.28 µM) | 12.5 µg/mL (≈ 20.5 µM) | 3.12 µg/mL (≈ 5.12 µM) | 0.78 µg/mL (≈ 1.28 µM) | 0.78 µg/mL (≈ 1.28 µM) | 3.12 µg/mL (≈ 5.12 µM) | 3.12 µg/mL (≈ 5.12 µM) | 50 µg/mL (≈ 81.9 µM) | 6.25 µg/mL (≈ 10.2 µM) | 6.25 µg/mL (≈ 10.2 µM) | 6.25 µg/mL (≈ 10.2 µM) | 100 µg/mL (≈ 164 µM) | 3.12 µg/mL (≈ 5.12 µM) | 0.78 µg/mL (≈ 1.28 µM) | – | – | – |
